Measured values reported in ChEMBL document CHEMBL4689842, “EUbOPEN Chemogenomics Library wave 1” (2021).

System: HEK-293T
Assay: Multiplex assay against HEK293T;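 as to Population Tubulin-Different-Phenotype (%): share of the cells with healthy nuclei that show this phenotype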
Format: toxicity, cell-based
Settings: human
How it was run: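 Phenotypes for tubulin, mitochondrial mass and membrane permeability are expressed as per cents of healthy-nucleus cells. Cells were stained live at seeding with Hoechst33342, BioTracker Green Microtubule Cytoskeleton Dye, MitoTracker Red and Annexin V Alexa Fluor 680, then imaged after compound addition on a CQ1 microscope at 37°C and 5% CO2. Machine-learning gating in CellPathfinder separated Hoechst high-intensity objects from normal cells, divided normal cells by nuclear state (healthy, pyknosed, fragmented) and divided pyknosed cells into mitotic or apoptotic.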

[1] = 12 h, 1 µM, compound concentration 1 uM, replicate 1
[2] = 12 h, 1 µM, compound concentration 1 uM, replicate 2
[3] = 12 h, 10 µM, compound concentration 10 uM, replicate 1
[4] = 12 h, 10 µM, compound concentration 10 uM, replicate 2
[5] = 24 h, 1 µM, compound concentration 1 uM, replicate 1
[6] = 24 h, 1 µM, compound concentration 1 uM, replicate 2
[7] = 24 h, 10 µM, compound concentration 10 uM, replicate 1
[8] = 24 h, 10 µM, compound concentration 10 uM, replicate 2
[9] = 48 h, 1 µM, compound concentration 1 uM, replicate 1
[10] = 48 h, 1 µM, compound concentration 1 uM, replicate 2
[11] = 48 h, 10 µM, compound concentration 10 uM, replicate 1
[12] = 48 h, 10 µM, compound concentration 10 uM, replicate 2

## CN1C2CCC1CC(OC(c1ccc(F)cc1)c1ccc(F)cc1)C2.Cl (stereo not given)
[1]
  Population Apoptotic (%): 50%
  Population Fragmented Nuclei (%): 12%
  Population Healthy Nuclei (%): 27%
  Population Hoechst High Intensity Objects (%): 12%
  Population Membrane Permeable-Phenotype (%): 2%
  Population Mitochondria Different-Phenotype (%): 84%
  Population Mitotic Cells (%): 50%
  Population Normal (%): 87%
  Population Pyknosed Nuclei (%): 60%
  Population Tubulin-Different-Phenotype (%): 58%
  Total Cell Count: 303
[2]
  Population Apoptotic (%): 18%
  Population Fragmented Nuclei (%): 2%
  Population Healthy Nuclei (%): 43%
  Population Hoechst High Intensity Objects (%): 3%
  Population Membrane Permeable-Phenotype (%): 18%
  Population Mitochondria Different-Phenotype (%): 35%
  Population Mitotic Cells (%): 81%
  Population Normal (%): 96%
  Population Pyknosed Nuclei (%): 54%
  Population Tubulin-Different-Phenotype (%): 56%
  Total Cell Count: 252
[3]
  Population Apoptotic (%): 80%
  Population Fragmented Nuclei (%): 9%
  Population Healthy Nuclei (%): 25%
  Population Hoechst High Intensity Objects (%): 13%
  Population Membrane Permeable-Phenotype (%): 1%
  Population Mitochondria Different-Phenotype (%): 100%
  Population Mitotic Cells (%): 19%
  Population Normal (%): 86%
  Population Pyknosed Nuclei (%): 65%
  Population Tubulin-Different-Phenotype (%): 98%
  Total Cell Count: 280
[4]
  Population Apoptotic (%): 63%
  Population Fragmented Nuclei (%): 3%
  Population Healthy Nuclei (%): 21%
  Population Hoechst High Intensity Objects (%): 6%
  Population Membrane Permeable-Phenotype (%): 2%
  Population Mitochondria Different-Phenotype (%): 92%
  Population Mitotic Cells (%): 36%
  Population Normal (%): 93%
  Population Pyknosed Nuclei (%): 74%
  Population Tubulin-Different-Phenotype (%): 95%
  Total Cell Count: 201
[5]
  Population Apoptotic (%): 48%
  Population Fragmented Nuclei (%): 15%
  Population Healthy Nuclei (%): 19%
  Population Hoechst High Intensity Objects (%): 14%
  Population Membrane Permeable-Phenotype (%): 10%
  Population Mitochondria Different-Phenotype (%): 76%
  Population Mitotic Cells (%): 51%
  Population Normal (%): 85%
  Population Pyknosed Nuclei (%): 64%
  Total Cell Count: 295
[6]
  Population Apoptotic (%): 22%
  Population Fragmented Nuclei (%): 4%
  Population Healthy Nuclei (%): 49%
  Population Hoechst High Intensity Objects (%): 1%
  Population Membrane Permeable-Phenotype (%): 12%
  Population Mitochondria Different-Phenotype (%): 35%
  Population Mitotic Cells (%): 77%
  Population Normal (%): 98%
  Population Pyknosed Nuclei (%): 46%
  Population Tubulin-Different-Phenotype (%): 64%
  Total Cell Count: 305
[7]
  Population Apoptotic (%): 79%
  Population Fragmented Nuclei (%): 16%
  Population Healthy Nuclei (%): 13%
  Population Hoechst High Intensity Objects (%): 20%
  Population Membrane Permeable-Phenotype (%): 3%
  Population Mitochondria Different-Phenotype (%): 100%
  Population Mitotic Cells (%): 20%
  Population Normal (%): 79%
  Population Pyknosed Nuclei (%): 70%
  Population Tubulin-Different-Phenotype (%): 96%
  Total Cell Count: 292
[8]
  Population Apoptotic (%): 88%
  Population Fragmented Nuclei (%): 3%
  Population Healthy Nuclei (%): 28%
  Population Hoechst High Intensity Objects (%): 7%
  Population Membrane Permeable-Phenotype (%): 1%
  Population Mitochondria Different-Phenotype (%): 96%
  Population Mitotic Cells (%): 11%
  Population Normal (%): 92%
  Population Pyknosed Nuclei (%): 67%
  Population Tubulin-Different-Phenotype (%): 86%
  Total Cell Count: 190
[9]
  Population Apoptotic (%): 47%
  Population Fragmented Nuclei (%): 20%
  Population Healthy Nuclei (%): 21%
  Population Hoechst High Intensity Objects (%): 19%
  Population Membrane Permeable-Phenotype (%): 7%
  Population Mitochondria Different-Phenotype (%): 53%
  Population Mitotic Cells (%): 52%
  Population Normal (%): 80%
  Population Pyknosed Nuclei (%): 58%
  Population Tubulin-Different-Phenotype (%): 67%
  Total Cell Count: 329
[10]
  Population Apoptotic (%): 11%
  Population Fragmented Nuclei (%): 4%
  Population Healthy Nuclei (%): 77%
  Population Hoechst High Intensity Objects (%): 2%
  Population Membrane Permeable-Phenotype (%): 15%
  Population Mitochondria Different-Phenotype (%): 15%
  Population Mitotic Cells (%): 89%
  Population Normal (%): 97%
  Population Pyknosed Nuclei (%): 18%
  Population Tubulin-Different-Phenotype (%): 52%
  Total Cell Count: 565
[11]
  Population Apoptotic (%): 78%
  Population Fragmented Nuclei (%): 21%
  Population Healthy Nuclei (%): 8%
  Population Hoechst High Intensity Objects (%): 21%
  Population Membrane Permeable-Phenotype (%): 0%
  Population Mitochondria Different-Phenotype (%): 100%
  Population Mitotic Cells (%): 21%
  Population Normal (%): 78%
  Population Pyknosed Nuclei (%): 69%
  Population Tubulin-Different-Phenotype (%): 95%
  Total Cell Count: 285
[12]
  Population Apoptotic (%): 75%
  Population Fragmented Nuclei (%): 9%
  Population Healthy Nuclei (%): 55%
  Population Hoechst High Intensity Objects (%): 10%
  Population Membrane Permeable-Phenotype (%): 1%
  Population Mitochondria Different-Phenotype (%): 96%
  Population Mitotic Cells (%): 24%
  Population Normal (%): 89%
  Population Pyknosed Nuclei (%): 34%
  Population Tubulin-Different-Phenotype (%): 85%
  Total Cell Count: 207

## COC(=N)c1nc2ccc3ncnc(Nc4ccc(OC)cc4F)c3c2s1
[1]
  Population Apoptotic (%): 15%
  Population Fragmented Nuclei (%): 16%
  Population Healthy Nuclei (%): 53%
  Population Hoechst High Intensity Objects (%): 21%
  Population Membrane Permeable-Phenotype (%): 3%
  Population Mitochondria Different-Phenotype (%): 12%
  Population Mitotic Cells (%): 84%
  Population Normal (%): 78%
  Population Pyknosed Nuclei (%): 29%
  Population Tubulin-Different-Phenotype (%): 5%
  Total Cell Count: 546
[2]
  Population Apoptotic (%): 24%
  Population Fragmented Nuclei (%): 4%
  Population Healthy Nuclei (%): 87%
  Population Hoechst High Intensity Objects (%): 5%
  Population Membrane Permeable-Phenotype (%): 0%
  Population Mitochondria Different-Phenotype (%): 21%
  Population Mitotic Cells (%): 75%
  Population Normal (%): 94%
  Population Pyknosed Nuclei (%): 7%
  Population Tubulin-Different-Phenotype (%): 9%
  Total Cell Count: 1072
[3]
  Population Apoptotic (%): 19%
  Population Fragmented Nuclei (%): 10%
  Population Healthy Nuclei (%): 66%
  Population Hoechst High Intensity Objects (%): 10%
  Population Mitochondria Different-Phenotype (%): 6%
  Population Mitotic Cells (%): 80%
  Population Normal (%): 89%
  Population Pyknosed Nuclei (%): 22%
  Population Tubulin-Different-Phenotype (%): 4%
  Total Cell Count: 552
[4]
  Population Apoptotic (%): 4%
  Population Fragmented Nuclei (%): 6%
  Population Healthy Nuclei (%): 88%
  Population Hoechst High Intensity Objects (%): 3%
  Population Membrane Permeable-Phenotype (%): 2%
  Population Mitochondria Different-Phenotype (%): 8%
  Population Mitotic Cells (%): 95%
  Population Normal (%): 96%
  Population Pyknosed Nuclei (%): 5%
  Population Tubulin-Different-Phenotype (%): 6%
  Total Cell Count: 1236
[5]
  Population Apoptotic (%): 19%
  Population Fragmented Nuclei (%): 14%
  Population Healthy Nuclei (%): 71%
  Population Hoechst High Intensity Objects (%): 11%
  Population Membrane Permeable-Phenotype (%): 3%
  Population Mitochondria Different-Phenotype (%): 7%
  Population Mitotic Cells (%): 80%
  Population Normal (%): 88%
  Population Pyknosed Nuclei (%): 13%
  Population Tubulin-Different-Phenotype (%): 12%
  Total Cell Count: 573
[6]
  Population Apoptotic (%): 17%
  Population Healthy Nuclei (%): 82%
  Population Hoechst High Intensity Objects (%): 5%
  Population Mitochondria Different-Phenotype (%): 4%
  Population Mitotic Cells (%): 82%
  Population Normal (%): 94%
  Population Pyknosed Nuclei (%): 2%
  Population Tubulin-Different-Phenotype (%): 19%
  Total Cell Count: 1668
[7]
  Population Apoptotic (%): 16%
  Population Fragmented Nuclei (%): 9%
  Population Healthy Nuclei (%): 82%
  Population Hoechst High Intensity Objects (%): 8%
  Population Membrane Permeable-Phenotype (%): 7%
  Population Mitochondria Different-Phenotype (%): 2%
  Population Mitotic Cells (%): 83%
  Population Normal (%): 91%
  Population Pyknosed Nuclei (%): 8%
  Population Tubulin-Different-Phenotype (%): 8%
  Total Cell Count: 657
[8]
  Population Apoptotic (%): 4%
  Population Fragmented Nuclei (%): 20%
  Population Healthy Nuclei (%): 77%
  Population Hoechst High Intensity Objects (%): 3%
  Population Membrane Permeable-Phenotype (%): 4%
  Population Mitotic Cells (%): 95%
  Population Normal (%): 96%
  Population Pyknosed Nuclei (%): 2%
  Population Tubulin-Different-Phenotype (%): 5%
  Total Cell Count: 2058
